Measured values from ChEMBL document CHEMBL5096201, “Rufomycins or Ilamycins: Naming Clarifications and Definitive Structural Assignments” (J Nat Prod, 2021).
pKd: −log10 of the molar value. In brackets after ≈: the same amount, converted by molar mass.

What was measured:
[1] = Binding affinity to in full length Mycobacterium tuberculosis ClpC1 expressed in Escherichia coli BL21 (DE3) assessed as dissociation constant by surface plasma resonance assay
In short: (§1)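 SPR with ClpC1 N-terminal domain or full-length protein. Association and dissociation rate constants (ka, kd) come from global fitting of double-referenced sensorgrams to a 1:1 Langmuir model. KD is calculated as kd/ka.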

[2] = tested on: Mycobacterium tuberculosis; assay: Antimycobacterial activity against Mycobacterium tuberculosis incubated for 7 days by microplate alamar blue assay; assay type: functional; settings: 168 h, time 7 day
In short: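 Microplate Alamar Blue readout by fluorescence. MIC is the lowest concentration giving a 90% fluorescence reduction relative to untreated bacterial controls.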

[3] = Binding affinity to N-terminal domain of Mycobacterium tuberculosis ClpC1 expressed in Escherichia coli BL21 (DE3) assessed as dissociation constant by surface plasma resonance assay; in short: as §1

| Compound | pKd [1] | MIC90 [2] [µM] | pKd [3] |
| --- | --- | --- | --- |
| C/C=C/C[C@@H]1NC(=O)[C@H](CC(C)C)N2C(=O)[C@H](C[C@@H](C)[C@@H]2O)N(C)C(=O)[C@H](C)NC(=O)[C@H](Cc2ccc(O)c([N+](=O)[O-])c2)NC(=O)[C@H](CC(C)C)N(C)C(=O)[C@H](Cc2cn(C(C)(C)[C@H]3CO3)c3ccccc23)NC1=O | 6.68 | 0.047 (≈ 0.049 µg/mL) | 6.73 |
| C/C=C/C[C@@H]1NC(=O)[C@H](CC(C)C)N2C(=O)[C@H](C[C@H](C)[C@H]2O)N(C)C(=O)[C@H](C)NC(=O)[C@H](Cc2ccc(O)c([N+](=O)[O-])c2)NC(=O)[C@H](CC(C)C)N(C)C(=O)[C@H](Cc2cn(C(C)(C)[C@H]3CO3)c3ccccc23)NC1=O | 7.51 | 0.021 (≈ 0.0219 µg/mL) | 7.49 |
| NNC(=O)c1ccncc1 [ISONIAZID] | – | 0.463 (≈ 0.0635 µg/mL) | – |
| C/C=C/C[C@@H]1NC(=O)[C@H](CC(C)C)N2C(=O)[C@H](C[C@H](C)[C@@H]2O)N(C)C(=O)[C@H](C)NC(=O)[C@H](Cc2ccc(O)c([N+](=O)[O-])c2)NC(=O)[C@H](CC(C)C)N(C)C(=O)[C@H](Cc2cn(C(C)(C)[C@H]3CO3)c3ccccc23)NC1=O | 7.57 | 0.012 (≈ 0.0125 µg/mL) | 7.54 |
| CO[C@H]1/C=C/O[C@@]2(C)Oc3c(C)c(O)c4c(O)c(c(/C=N/N5CCN(C)CC5)c(O)c4c3C2=O)NC(=O)/C(C)=C\C=C\[C@H](C)[C@H](O)[C@@H](C)[C@@H](O)[C@@H](C)[C@H](OC(C)=O)[C@@H]1C [RIFAMPIN] | – | 0.028 (≈ 0.023 µg/mL) | – |
| C/C=C/C[C@@H]1NC(=O)[C@H](CC(C)C)N2C(=O)[C@H](C[C@@H](C)[C@H]2O)N(C)C(=O)[C@H](C)NC(=O)[C@H](Cc2ccc(O)c([N+](=O)[O-])c2)NC(=O)[C@H](CC(C)C)N(C)C(=O)[C@H](Cc2cn(C(C)(C)[C@H]3CO3)c3ccccc23)NC1=O | 6.75 | 0.046 (≈ 0.0479 µg/mL) | 6.74 |
